TRPC6 inh: mouse TRPC6 channel inhibition. HEK293-TRPC6, membrane potential dye, ACh-evoked depolarization; hits give low values. B-score at 10 µM. 310,000 compounds, 1.1% hits. AID 2553;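 active = B-score under library mean minus 3 SD, initial fluorescence not abnormally high, positive integrated signal ratio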;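 note: B-score derived from integrated fluorescence ratio over the kinetic read; more negative B-score means stronger inhibition of depolarization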
TRPC4 inh: TRPC4 (mouse) channel inhibition; Q9QUQ5; HEK293 TRPC4beta/mu-opioid, DAMGO-evoked Fluo4 calcium flux; hits give low values; B-score at 10 µM; 300,000 compounds, 0.39% hits; AID 2247;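 active = B-score over 3 SD under the library average, no early fluorescence shift, positive overall ratio signal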
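Signal: kinetic Fluo4 fluorescence imaging of calcium influx. Material: stable TRPC4beta/mu-opioid receptor HEK293 cells. Probe or stimulus: DAMGO in two steps, submaximal then maximal.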
TRPC4 potent: allosterically enhances the mouse TRPC4 cation channel | Q9QUQ5 | HEK293 TRPC4beta/mu-opioid, DAMGO EC20, Fluo-4 Ca2+ flux; hits give high values | B-score at 10 µM | 310,000 compounds, 0.42% hits;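 active = B-score of calcium response area above 5 SD of library B-scores, with initial fluorescence ratio within 5 SD of library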
TRPC4 agonist: opens the mouse TRPC4 cation channel; Q9QUQ5; HEK293 TRPC4beta/mu-opioid, Fluo4 calcium fluorescence; hits give high values; B-score at 10 µM; 310,000 compounds, 0.49% hits; AID 2237;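 active = B-score above 5 SD of library B-scores, and initial fluorescence ratio not above library mean plus 5 SD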;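 note: positive B-score marks a calcium rise read as TRPC4 activation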
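Technique: kinetic Fluo4 calcium fluorescence; Test system: TRPC4beta and mu-opioid receptor HEK293 stable cells; Measure: B-scored integrated calcium fluorescence ratio; Benchmarks: low control buffer alone, high control maximal DAMGO; Schedule: 45 min room-temperature Fluo4 loading, 110 s read.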
TRPC6 activator: mouse TRPC6 channel activation; 310,000 compounds, 0.13% hits; HEK293-TRPC6 membrane potential dye fluorescence; hits give high values; B-score at 10 µM; AID 2550; Q61143;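 active = B-score of the integrated fluorescence ratio above library mean plus 3 SD, and starting fluorescence ratio within library mean plus 5 SD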;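 note: higher score means more depolarization so channel activation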
HEK293 MPD ctr: parental HEK293 nonspecific activity of TRPC6 modulators; 2,400 compounds, 51% hits; membrane potential signal change, % at 10 µM; AID 488924; shares compounds with TRPC6 inh; membrane potential dye fluorescence;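 active = membrane potential signal moves up or down beyond 5 SD from buffer-only wells, on both duplicate plates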
HEK293 MPD ctr 2: second counter-screen for TRPC6 modulators: effect in parental HEK293 cells; shares compounds with TRPC6 inh; membrane potential dye fluorescence; after compound, maximal acetylcholine stimulation; inhibition, % at 10 µM; 2,400 compounds, 14% hits;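 active = membrane potential signal drops by more than 5 SD from the mean control signal, in both duplicate plates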
TRPC4/MOR mod: mouse TRPC4 off-target activity of TRPC6 modulators | shares compounds with TRPC6 inh | HEK293 TRPC4/mu-opioid, membrane potential fluorescence | percent change from control (negative = decrease, positive = increase), % at 10 µM | 2,400 compounds, 69% hits;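 active = membrane potential signal moved up or down beyond 5 SD of buffer control wells, in both duplicate plates, actives on both sides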
TRPC4/MOR inh 2: second check of whether TRPC6 modulators also affect mouse TRPC4. AID 488928. 2,400 compounds, 55% hits. shares compounds with TRPC6 inh. inhibition, % at 10 µM. HEK293 TRPC4/mu-opioid, membrane potential dye fluorescence; stimulated with maximal-effect DAMGO;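 active = drop in membrane potential signal beyond 5 SD of the control wells in both duplicate plates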;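 note: TRPC4 counter screen for TRPC6 hits run under conditions tuned for TRPC6 not TRPC4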
TRPC6 inh conf: mouse TRPC6 inhibitor confirmation; shares compounds with TRPC6 inh; HEK293-TRPC6, membrane potential dye, ACh-evoked depolarization; inhibition, % at 10 µM; 3,300 compounds, 43% hits; AID 488960;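 active = fluorescence ratio falls more than 5 SD below the full-stimulation control mean, in both duplicate runs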;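 note: integrated fluorescence ratio of peak minus minimum over baseline after agonist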
TRPC6 act confirm: confirmation of mouse TRPC6 activators; shares compounds with TRPC6 inh; HEK293-TRPC6 membrane potential dye fluorescence, FDSS; activation, % at 10 µM; 2,800 compounds, 11% hits; AID 488961;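 active = ratio signal rise beyond 5 SD above unstimulated control wells' mean, seen in both duplicate runs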
Hits are given with their value. Sampled rows, rich in hits. Any-hit rate of the full collection: about 2.3%.

How did Cc1cc(Br)ccc1OCCCCNC(C)(C)C do in these assays?
TRPC6 inh: inactive; TRPC4 inh: inactive; TRPC4 potent: inactive; TRPC4 agonist: inactive; TRPC6 activator: inactive

What do the screens show for `COc1cc(C(=O)NNC(=O)Nc2ccc([N+](=O)[O-])cc2)cc(OC)c1OC`?
TRPC6 inh: inactive; TRPC4 inh: inactive; TRPC4 potent: inactive; TRPC4 agonist: inactive; TRPC6 activator: inactive

What do the screens show for `S=C(Nc1ccc(Oc2ccccc2)cc1)N1CCOCC1`?
TRPC6 inh: inactive; TRPC4 inh: inactive; TRPC4 potent: inactive; TRPC4 agonist: inactive; TRPC6 activator: inactive

What do the screens show for `Cc1ccc(C)c(S(=O)(=O)N2CCN(C(=O)C3CCN(c4ncnc5sc(C)c(C)c45)CC3)CC2)c1`?
TRPC6 inh: inactive; TRPC4 inh: inactive; TRPC4 potent: inactive; TRPC4 agonist: inactive; TRPC6 activator: inactive

How did CCOC(=O)c1ccccc1NC(=O)COC(=O)C1CCCC1 do in these assays?
TRPC6 inh: -8.1; TRPC4 inh: inactive; TRPC4 potent: inactive; TRPC4 agonist: inactive; TRPC6 activator: 14; HEK293 MPD ctr: 137%; HEK293 MPD ctr 2: inactive; TRPC4/MOR mod: 32%; TRPC4/MOR inh 2: inactive; TRPC6 inh conf: 58%; TRPC6 act confirm: 118%

How did CN1CCCC1CCNc1ccc2oc3ccccc3c(=O)c2c1 (stereo not given) do in these assays?
TRPC6 inh: -5.59; TRPC4 inh: inactive; TRPC4 potent: inactive; TRPC4 agonist: inactive; TRPC6 activator: inactive; HEK293 MPD ctr: 178.0%; HEK293 MPD ctr 2: inactive; TRPC4/MOR mod: 14.5%; TRPC4/MOR inh 2: 44.0%; TRPC6 inh conf: 44.0%

What do the screens show for `Cc1ccc(N2C(=O)N(Cc3ccccc3C)c3ccccc3S2(=O)=O)cc1`?
TRPC6 inh: inactive; TRPC4 inh: inactive; TRPC4 potent: inactive; TRPC4 agonist: inactive; TRPC6 activator: inactive

Results for CN(C)c1nc(N/N=C/c2c[nH]c3ccccc23)nc(N2CCOCC2)n1 ?
TRPC6 inh: inactive; TRPC4 inh: inactive; TRPC4 potent: inactive; TRPC4 agonist: inactive; TRPC6 activator: inactive

Results for COc1ccc(OC)c(CNc2ncc(-c3ccc(F)cc3)n2C)c1 ?
TRPC6 inh: -5.3; TRPC4 inh: inactive; TRPC4 potent: inactive; TRPC4 agonist: inactive; TRPC6 activator: inactive; HEK293 MPD ctr: inactive; HEK293 MPD ctr 2: inactive; TRPC4/MOR mod: inactive; TRPC4/MOR inh 2: 68%; TRPC6 inh conf: 57%; TRPC6 act confirm: inactive

What do the screens show for `CC(=O)N1CCc2ccc(S(=O)(=O)N3CCN(C)CC3)cc21`?
TRPC6 inh: -5.1; TRPC4 inh: inactive; TRPC4 potent: inactive; TRPC4 agonist: inactive; TRPC6 activator: inactive; HEK293 MPD ctr: 123%; HEK293 MPD ctr 2: inactive; TRPC4/MOR mod: 40%; TRPC4/MOR inh 2: inactive; TRPC6 inh conf: inactive

Results for CCOCCCNc1nc2nc3ccc(C)cn3c(=O)c2cc1C(=O)NCC1CCCO1 (stereo not given) ?
TRPC6 inh: -5.48; TRPC4 inh: inactive; TRPC4 potent: inactive; TRPC4 agonist: inactive; TRPC6 activator: inactive; HEK293 MPD ctr: 149.0%; HEK293 MPD ctr 2: 61.0%; TRPC4/MOR mod: 23.5%; TRPC4/MOR inh 2: inactive; TRPC6 inh conf: inactive

Results for CNC(=S)NNC(=O)CSCc1c(Cl)cccc1Cl ?
TRPC6 inh: inactive; TRPC4 inh: inactive; TRPC4 potent: inactive; TRPC4 agonist: inactive; TRPC6 activator: inactive
